ChEMBL document CHEMBL1124463, “Retinobenzoic acids. 3. Structure-activity relationships of retinoidal azobenzene-4-carboxylic acids and stilbene-4-carboxylic acids” (1989)
Active and inactive are the calls of the source. The rule behind the calls is not given here.

Columns and labels:
HL-60 [1] = assay: The ability to induce differentiation of HL-60 cells relative to that of retinoic acid; format: functional, Homo sapiens
Method in brief: (§1)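 HL-60 cells from suspension culture in RPMI1640 with 5% FCS and antibiotics, 37 °C, 5% CO2. Compounds were dissolved in ethanol at 0.2 mM (stock), with final ethanol below 0.5%, and added to cells seeded at about 8 × 10^4 cells/mL for 4 days. Retinoic acid was run concurrently. Value is the ED50 ratio of retinoic acid to compound, with ED50 taken from NBT-reduction data.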

HL-60 [2] = assay: The ability to induce differentiation of human promyelocytic leukemia HL-60 cell line to mature granulocyte; format: functional; settings: read-out: ED50 (the source's name)
Method in brief: (§2)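 HL-60 cells in RPMI1640 with 5% FCS, ethanol stocks at 0.2 mM, final ethanol <0.5%, seeded at ~8 × 10^4 cells/mL and exposed 4 days across 5 orders of concentration. Cells were then incubated 20 min at 37 °C with an equal volume of PBS containing 0.2% NBT and 200 ng/mL TPA. Formazan-positive cells were counted (≥200 cells). ED50 from NBT data; ≥3 repeats.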

HL-60 [3] = assay: The ability to induce differentiation of human promyelocytic leukemia HL-60 cell line to mature granulocyte was determined in a NBT reduction assay; IA= Inactive at >10e-6; format: functional, cell-based; method in brief: as §2
HL-60 [4] = assay: The ability to induce differentiation of human promyelocytic leukemia HL-60 cell line to mature granulocyte was determined in a NBT reduction assay; IA= Inactive; format: functional, cell-based; method in brief: as §2
HL-60 [5] = assay: The ability to induce differentiation of human promyelocytic leukemia HL-60 cell line to mature granulocyte was determined in a NBT reduction assay; NA means inactive.; format: functional, cell-based; method in brief: as §2
HL-60 [6] = assay: Activity to differentiate HL-60 cells relative to that of retinoic acid; format: functional, Homo sapiens; method in brief: as §1
HL-60 [7] = assay: The ability to induce differentiation of human promyelocytic leukemia HL-60 cell line to mature granulocyte was determined in a NBT reduction assay; Maximum cellular response to compound is less than half of that of retinoic acid.; format: functional; settings: read-out: ED50 (the source's name); method in brief: as §2

Structure (SMILES)	Relative activity (HL-60 [1])	EC50 (HL-60 [2])	also measured
CCc1ccc(/N=N/c2ccc(C(=O)O)cc2)cc1CC	0.53	220 nM	–
CC1(C)CCC(C)(C)c2cc(/C(=C/c3ccc(C(=O)O)cc3)C(F)(F)F)ccc21	5.7	31 nM	–
CC(C)(C)c1cccc(C2OC2c2ccc(C(=O)O)cc2)c1 (stereo unspecified)	< 0.01	> 1000 nM	–
CCc1cccc(/N=N/c2ccc(C(=O)O)cc2)c1	<0.1	–	ED50 (HL-60 [3]): inactive
CC1(C)CCC(C)(C)c2cc(C3(C)OC3c3ccc(C(=O)O)cc3)ccc21 (stereo unspecified)	0.65	130 nM	–
CC1(C)CCC(C)(C)c2cc(/C=C/c3ccc(C(=O)O)cc3)ccc21	260	0.5 nM	–
CC1(C)CCC(C)(C)c2cc(/N=[N+](\[O-])c3ccc(C(=O)O)cc3)ccc21	1960	0.25 nM	–
CC1(C)CCOc2ccc(/N=N/c3ccc(C(=O)O)cc3)cc21	3.5	130 nM	–
CC1(C)CCC(C)(C)c2cc(C(=O)C(=O)c3ccc(C(=O)O)cc3)ccc21	3.9	140 nM	–
CC(C)c1cc(/N=N/c2ccc(C(=O)O)cc2)cc(C(C)C)c1	0.22	410 nM	–
CC(C)(C)c1cccc(/N=N/c2ccc(C(=O)O)cc2)c1	0.36	400 nM	–
CC1(C)CCC(C)(C)c2cc(/N=N/c3ccc(C(=O)O)cc3)ccc21	130	–	–
CC(C)c1ccc(/N=N/c2ccc(C(=O)O)cc2)c(C(C)C)c1	<0.1	> 10000 nM	–
CC1(C)CCC(C)(C)c2cc(C3OC3c3ccc(C(=O)O)cc3)ccc21 (stereo unspecified)	22	4.3 nM	–
CCc1ccc(/C(C)=C/c2ccc(C(=O)O)cc2)cc1CC	2.2	87 nM	–
C/C(=C\c1ccc(C(=O)O)cc1)c1ccc2c(c1)C(C)(C)CCC2(C)C	90	2.5 nM	–
CCc1ccc(C2(C)OC2c2ccc(C(=O)O)cc2)cc1CC (stereo unspecified)	–	–	ED50 (HL-60 [4]): inactive
CC(C)(C)c1ccc(C2OC2c2ccc(C(=O)O)cc2)cc1 (stereo unspecified)	< 0.01	> 1000 nM	–
CC1(C)CCC(C)(C)c2cc(CCc3ccc(C(=O)O)cc3)ccc21	2.7	130 nM	–
O=C(O)c1ccc(/N=N/c2ccccc2)cc1	–	–	ED50 (HL-60 [4]): inactive

Structure (SMILES)	Relative activity (HL-60 [1])	EC50 (HL-60 [2])	also measured
CC(C)(C)c1ccc(/C=C/c2ccc(C(=O)O)cc2)cc1	–	–	ED50 (HL-60 [4]): inactive
Cc1cccc(/N=N/c2ccc(C(=O)O)cc2)c1	–	–	ED50 (HL-60 [4]): inactive
CC(C)c1ccc(/N=N/c2ccc(C(=O)O)cc2)cc1C(C)C	39	2.3 nM	–
O=C(O)c1ccc(/C=C/c2ccccc2)cc1	–	–	ED50 (HL-60 [5]): inactive
C/C(=C\c1ccc(C(=O)O)cc1)c1ccc(C(C)C)c(C(C)C)c1	–	13 nM	Relative activity (HL-60 [6]): 15
C/C(=C\c1ccc(C(=O)O)cc1)c1ccc(C(C)(C)C)cc1	–	–	ED50 (HL-60 [4]): inactive
CC1(C)CCSc2ccc(/N=N/c3ccc(C(=O)O)cc3)cc21	2.1	210 nM	–
CC(C)c1ccc(C(C)C)c(/N=N/c2ccc(C(=O)O)cc2)c1	–	–	ED50 (HL-60 [4]): inactive
O=C(O)c1ccc(/N=N/c2cccc(-c3ccccc3)c2)cc1	<0.1	> 10000 nM	–
CC(C)c1cccc(/N=N/c2ccc(C(=O)O)cc2)c1	0.29	380 nM	–
CC1(C)CCC(C)(C)c2cc3oc(-c4ccc(C(=O)O)cc4)cc3cc21	120	1.3 nM	–
CC1=C(/C=C/C(C)=C/C=C/C(C)=C/C(=O)O)C(C)(C)CCC1 [TRETINOIN]	100	2.4 nM	–
C/C(=C\c1ccc(C(=O)O)cc1)c1ccc(C)c(C)c1	–	–	ED50 (HL-60 [4]): inactive
CC(C)c1ccc(/N=N/c2ccc(C(=O)O)cc2)cc1	<0.1	> 10000 nM	–
CC(C)c1ccccc1/N=N/c1ccc(C(=O)O)cc1	–	–	ED50 (HL-60 [4]): inactive
O=C(O)c1ccc(/N=N/c2cccc(C3CCCCC3)c2)cc1	0.68	130 nM	–
CC(C)(C)c1cccc(/C=C/c2ccc(C(=O)O)cc2)c1	13	–	–
CC1(C)CCC(C)(C)c2cc3c(cc21)C=C(c1ccc(C(=O)O)cc1)C3	–	–	EC50 (HL-60 [7]): 6.6 nM
CC1(C)CCC(C)(C)c2cc3c(cc21)CC/C3=C\c1ccc(C(=O)O)cc1	570	0.2 nM	–
